One data set relates to Vero. The experiment in a line: Antiviral activity against herpes simplex virus type 1 (KOS strain) grown on human foreskin fibroblast cells determined by vedduction in plaque formation upon incubation at 37 degrees C with the compound dissolved in DMSO until plaque were formed. In kind it is functional, cell-based. The method, boiled down: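 HSV-1 KOS, about 50 PFU per well, was adsorbed for 1 h at 37 °C. The inoculum was then replaced with drug dilutions from 200-fold DMSO stocks in DMEM containing 10% FBS and 0.8% carboxymethyl cellulose. Cultures were kept at 37 °C until plaques appeared. Plaques were counted microscopically or by crystal violet staining (0.1% in 20% ethanol). IC50 came from linear regression of % inhibition relative to the uninhibited control.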

Data set [1] is described as follows: Toxicity on uninfected human foreskin fibroblast cells determined in microscopic evaluation and quantitative neutral red dye uptake assay. As to conditions: uninfected human foreskin fibroblast (HFF) cells. The data set is classed as cell-based. The method, boiled down: (§1)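 Uninfected cells were seeded as subconfluent monolayers and exposed to compound for 3 days. Viability was judged both by microscopic inspection and by quantitative neutral red dye uptake, giving CC50.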

Data set [2] deals with HFF. Description: Antiviral activity against human cytomegalovirus (Davis strain) grown on human foreskin fibroblast cells determined by reduction in plaque formation upon incubation at 37 degrees C with the compound dissolved in DMSO. The data set is classed as functional, cell-based.
Data set [3] deals with HFF. The experiment in a line: Antiviral activity against Varicella-Zoster virus (Webster strain) grown on human foreskin fibroblast cells determined by vedduction in plaque formation upon incubation at 37 degrees C with the compound dissolved in DMSO until plaque were formed. In kind it is functional, cell-based. Summed up: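 Monolayers of human foreskin fibroblasts were infected with about 50 PFU per well for 1 h at 37 °C. The inoculum was then replaced with DMEM containing 10% FBS, 0.8% carboxymethyl cellulose and diluted compound from 200-fold DMSO stocks. Plates were incubated at 37 °C until plaques formed. Plaques were counted microscopically or after 0.1% crystal violet staining. IC50 came from linear regression of % inhibition versus untreated controls.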

Data set [4] deals with T1, DNA polymerase alpha catalytic subunit (Homo sapiens, UniProt P09884).
T1 sequence (P09884 whole entry): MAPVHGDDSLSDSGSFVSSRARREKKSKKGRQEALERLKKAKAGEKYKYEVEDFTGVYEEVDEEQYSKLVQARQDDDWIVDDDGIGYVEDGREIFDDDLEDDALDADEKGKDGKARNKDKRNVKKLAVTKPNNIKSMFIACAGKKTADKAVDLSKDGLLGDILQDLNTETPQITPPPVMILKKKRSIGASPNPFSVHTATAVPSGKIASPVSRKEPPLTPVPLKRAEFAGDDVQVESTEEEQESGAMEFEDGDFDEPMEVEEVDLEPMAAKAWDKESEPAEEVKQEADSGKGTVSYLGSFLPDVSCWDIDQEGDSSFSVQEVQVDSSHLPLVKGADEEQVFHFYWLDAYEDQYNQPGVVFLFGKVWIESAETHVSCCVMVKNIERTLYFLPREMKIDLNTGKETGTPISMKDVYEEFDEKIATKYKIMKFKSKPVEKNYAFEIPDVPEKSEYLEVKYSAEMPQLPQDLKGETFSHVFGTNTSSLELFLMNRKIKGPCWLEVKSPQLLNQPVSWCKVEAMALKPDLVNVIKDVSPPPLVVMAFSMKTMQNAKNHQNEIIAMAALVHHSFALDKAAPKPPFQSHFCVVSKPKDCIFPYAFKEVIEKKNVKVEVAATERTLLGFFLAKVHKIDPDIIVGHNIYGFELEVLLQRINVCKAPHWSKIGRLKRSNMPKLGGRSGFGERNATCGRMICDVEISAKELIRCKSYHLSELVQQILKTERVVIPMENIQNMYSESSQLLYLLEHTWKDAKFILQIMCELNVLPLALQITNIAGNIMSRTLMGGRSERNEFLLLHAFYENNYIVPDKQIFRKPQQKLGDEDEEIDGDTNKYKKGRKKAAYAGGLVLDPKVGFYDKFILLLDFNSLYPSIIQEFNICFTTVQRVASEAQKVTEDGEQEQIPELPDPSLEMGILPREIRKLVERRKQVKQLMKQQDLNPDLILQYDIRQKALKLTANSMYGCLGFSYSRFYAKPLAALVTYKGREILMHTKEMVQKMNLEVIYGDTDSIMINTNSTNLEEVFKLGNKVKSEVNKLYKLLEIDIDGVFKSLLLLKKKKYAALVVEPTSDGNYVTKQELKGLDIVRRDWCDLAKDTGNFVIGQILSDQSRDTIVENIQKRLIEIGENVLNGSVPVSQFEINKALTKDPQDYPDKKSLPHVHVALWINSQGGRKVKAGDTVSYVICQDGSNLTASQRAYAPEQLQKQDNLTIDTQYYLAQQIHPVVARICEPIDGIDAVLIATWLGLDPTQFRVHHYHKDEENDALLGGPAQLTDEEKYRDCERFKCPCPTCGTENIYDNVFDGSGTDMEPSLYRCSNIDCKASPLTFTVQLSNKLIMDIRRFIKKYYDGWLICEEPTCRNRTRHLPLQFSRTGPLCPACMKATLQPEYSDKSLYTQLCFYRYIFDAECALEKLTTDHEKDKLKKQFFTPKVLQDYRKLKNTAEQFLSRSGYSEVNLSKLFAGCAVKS
Description: Inhibition of human alpha DNA polymerase (95 uL) activity in a solution containg […] HEPES (pH 7.5) upon incubation for 12 minutes at 26 degrees C with the compound dissolved in DMSO.

The nature of data set [5]: Toxicity on uninfected African green monkey kidney cells determined in microscopic evaluation and quantitative neutral red dye uptake assay. The note with it: chlorocebus sabaeus, uninfected African green monkey kidney (Vero) cells. In kind it is cell-based. The method, boiled down:
as §1

What is called IC50 is the midpoint of a concentration-inhibition curve. In general, CC50 refers to the concentration at which the toxic effect on the cells reaches its halfway point. Turning to `Cn1cc(C(=O)NCc2ccc(Cl)cc2)c(=O)c2cc(CN3CCOCC3)sc21`, the IC50 with Vero is 3.7 µM; in the data set with HFF [2] it was 0.8 µM; in the data set with HFF [3] it was 0.77 µM; in data set [4], greater than 40 µM. In addition, the CC50 in data set [1] and in data set [5] was greater than 100 µM each time.

For `O=C(NCc1ccc(Cl)cc1)c1cnc2ccc(CCCO)cc2c1O`, the IC50 with Vero is 7.4 µM; in the data set on HFF [2], 1 µM; in the data set on HFF [3], 0.17 µM; in data set [4], greater than 40 µM. Besides, the CC50 in data set [1] and in data set [5] was greater than 100 µM in each case.

With `Cn1cc(C(=O)NCc2ccc(Cl)cc2)c(=O)c2cc(CN3CCOCC3)ccc21`, the IC50 is 3.5 µM in the data set on Vero, 0.9 µM with HFF [2], 0.34 µM in the data set with HFF [3] and greater than 40 µM in data set [4]. Besides, the CC50 in data set [1] and in data set [5] was greater than 100 µM each time.

Values taken from ChEMBL document CHEMBL1141075, “4-Oxo-4,7-dihydrothieno[2,3-b]pyridines as non-nucleoside inhibitors of human cytomegalovirus and related herpesvirus polymerases” (J Med Chem, 2005).
